# Screens: PubChem BioAssay, The Scripps Research Institute Molecular Screening Center
# In the library only some 1.7% were active in any assay of this set; here they are far more common.
# EBNA-1 inh = EBNA-1 DNA-binding inhibitors, primary screen, biochemical, fluorescence polarization; inhibition, % at 14.8 µM; 300,000 tested, 0.34% active; AID 1950, 2009; in the data active means inhibition above about 28%
# ZTA counter = counter-screen for EBNA-1 inhibitors: inhibitors of Epstein-Barr virus ZTA; P03206; ZTA-DNA binding, fluorescence polarization; inhibition, % at 11 µM; 320,000 tested, 0.15% active; AID 2234; in the data active means inhibition above about 33%
# HCV core dimer = inhibitors of HCV core protein dimerization, primary screen, biochemical, TR-FRET, high-throughput | TR-FRET GST/Flag-core106 dimerization, 1536-well | inhibition, % at 5 µM | 300,000 tested, 0.33% active;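 active means inhibition above the mean of all tested compounds plus 3 SD, set per screening campaign, cut at about 45% in these data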
#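 System: GST/Flag-tagged HCV core106 proteins. Incubation: compound-protein-antibody incubation 4 h at 22.5 °C. Technique: HTRF with 340 nm excitation, 617/671 nm emission. Medium: KF-containing HEPES buffer, pH 7.45, DTT, CHAPS, BSA. Read-out: inhibition (%) from 671 over 617 nm ratio. Also added: Eu(K)-anti-GST 90 ng/mL plus XL665-anti-Flag 1 µg/mL.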
# PP1 counter = PP1-alpha phosphatase inhibitors, primary screen, counter-screen for PP5 inhibitor project, biochemical, fluorescence, OMFP substrate, single point. Serine/threonine-protein phosphatase PP1-alpha catalytic subunit (Homo sapiens), P62136. purified PP1alpha. inhibition, % at 6.7 µM. 320,000 tested, 0.9% active. AID 2235, 2010;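 active means inhibition above the mean inhibition of all tested compounds plus 3 SD, computed separately for each screening campaign, cut at about 15% in these data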
# PP5 inh = PP5 phosphatase inhibitors, primary screen, biochemical, fluorescence; inhibition, % at 6.7 µM; AID 1987, 2009; Serine/threonine-protein phosphatase 5 (Homo sapiens), P53041; purified PP5c, OMFP substrate fluorescence; 320,000 tested, 0.18% active;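 active means inhibition above the campaign's mean inhibition across all tested compounds plus 3 SD, cut at about 9.5% in these data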;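 further: 0% = DMSO only and 100% = 100 µM cantharidin control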
# Target sequence (P53041 whole entry, looked up): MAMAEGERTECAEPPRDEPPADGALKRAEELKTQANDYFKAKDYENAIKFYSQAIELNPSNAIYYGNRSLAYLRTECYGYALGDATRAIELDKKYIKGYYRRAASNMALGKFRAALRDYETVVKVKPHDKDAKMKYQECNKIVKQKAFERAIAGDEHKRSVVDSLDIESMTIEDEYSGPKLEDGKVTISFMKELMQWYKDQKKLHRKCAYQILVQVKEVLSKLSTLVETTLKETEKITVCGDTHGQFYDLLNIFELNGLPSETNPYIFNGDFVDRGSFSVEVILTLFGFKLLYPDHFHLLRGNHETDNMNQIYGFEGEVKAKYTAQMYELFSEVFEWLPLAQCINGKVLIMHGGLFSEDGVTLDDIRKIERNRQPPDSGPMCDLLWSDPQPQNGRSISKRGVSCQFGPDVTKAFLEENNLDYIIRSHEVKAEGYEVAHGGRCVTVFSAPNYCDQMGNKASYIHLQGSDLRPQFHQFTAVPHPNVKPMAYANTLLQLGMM
# EBNA-1 inh conf = EBNA-1 DNA-binding inhibitors, retest, confirmation, biochemical, fluorescence polarization, triplicate. shares compounds with EBNA-1 inh. Recombinant EBNA-1 DBD, Cy5-DNA fluorescence polarization. inhibition, % at 14.8 µM. 830 tested, 35% active. AID 2292, 2010;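 active means mean inhibition across replicates above a set limit taken from the earlier primary screen, cut at about 28% in these data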;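 further: plate controls were EBNA-1 protein with DMSO for no effect and wells lacking EBNA-1 for full effect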
# ZTA DNA inh trip = EBV Zta DNA binding inhibitors, counter-screen for EBNA-1 inhibitor project, biochemical, fluorescence polarization, triplicate; shares compounds with EBNA-1 inh; Zta-ZRE DNA binding, Cy5 fluorescence polarization; inhibition, % at 11.1 µM; 830 tested, under 10 active;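 active means mean inhibition over triplicates above a set limit taken from the primary EBNA-1 screen, cut at about 37% in these data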;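 further: purified full length Zta protein with Cy5 labeled ZRE DNA probe; 0% = Zta with DMSO and 100% = wells lacking Zta protein; inhibitors lower polarization by freeing the labeled DNA probe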
# Active calls of the source: *; / = no result given; + = active, no number.
SMILES,EBNA-1 inh,ZTA counter,HCV core dimer,PP1 counter,PP5 inh,EBNA-1 inh conf,ZTA DNA inh trip
Cc1c(C(=O)NNc2cc(=O)n(C)c(=O)n2C)cccc1[N+](=O)[O-],10,2,-8,1,-1,/,/
O=c1c2ccccc2nnn1CSc1nnc(Nc2ccccc2)s1,36*,5,5,0,-1,13,16
COc1ccc(S(=O)(=O)NNC(=O)c2cc3c4ccccc4n(C)c3s2)cc1,32*,-8,19,3,5,18,3
Cc1cccc(-c2nsc(SCC(=O)Nc3ccc4c(c3)OCO4)n2)c1,-3,-18,-8,4,3,/,/
Cc1ccc(/C=C2\SC(=S)N(CCC(=O)NNC(=O)c3ccc(O)cc3)C2=O)cc1,29*,-5,15,3,-1,57*,10
COc1cccc(Oc2ccc3nnc(C(F)(F)F)n3n2)c1,-17,-11,1,0,3,/,/
O=C(Nc1ccc2c(c1)CCC2)c1cc(=O)[nH]c2ccccc12,51*,11,1,4,0,29*,-16
Cc1ccc2n(n1)c(=O)c(Cc1ccccc1)c([O-])[n+]2-c1ccccc1,1,2,0,-3,-1,/,/
Cn1c(=O)c2sc3c(c2n(CC(=O)Nc2ccccc2)c1=O)COC(C)(C)C3,6,7,-1,-3,2,/,/
Oc1ccc(N=Nc2ccccc2C(F)(F)F)c2cccnc12,95*,5,5,10,0,-1,2
O=C(Cc1cccs1)N=Nc1c(O)[nH]c2ccccc12,-1,-9,-5,-1,0,/,/
COc1ccc(CNS(=O)(=O)NCc2ccc(C)cc2)cc1,56*,7,5,-3,0,12,-12
CC1(C)Cc2c(cnn2-c2ccc(F)cc2)C(NC(=O)CN2CCCC2=O)C1 (stereo not given),-6,1,-3,-2,2,/,/
O=C(COC(=O)c1cc([N+](=O)[O-])ccc1NCc1ccccc1)NCc1ccccc1Cl,3,3,16,-3,2,/,/
COCCCNC(=O)c1ccc(Cn2c(=O)c3ccccc3n(Cc3ccccc3C#N)c2=O)cc1,33*,6,3,-1,1,11,1
Cc1cc(C)n(-c2ccc(C(=O)OCC(=O)NC(c3ccccc3)c3ccccc3)cc2)n1,32*,19,8,2,-3,26,2
Cc1ccc(CN2CC(C(=O)N3CCN(c4ccccc4Cl)CC3)CC2=O)cc1 (stereo not given),/,9,/,4,1,/,/
CC(C)C1Nc2ccc(S(N)(=O)=O)cc2C2C=CCC21 (stereo not given),-1,-18,1,1,2,/,/
CC1CC(C)CN(S(=O)(=O)c2ccc(C(=O)NCc3ccc4c(c3)OCO4)cc2)C1 (stereo not given),53*,-3,21,3,5,-18,-17
COc1ccc(Cc2nnc(NC(=O)Nc3ccccc3F)s2)cc1OC,37*,4,5,3,-1,71*,10
COc1ccc(CNC(=O)CN2C(=O)C3CCCN3c3ncc(Cl)cc32)cc1 (stereo not given),29*,20,11,11,0,-8,-2
COC(=O)c1sc(S(=O)(=O)NC(C)C(=O)O)c(C(=O)OC)c1C (stereo not given),-6,-16,-4,-1,5,/,/
C=CCOc1ccc(-c2nc3c(c(=O)[nH]c(=O)n3Cc3ccccc3)n2CCCOC)cc1,29*,16,35,-6,4,-2,-3
COc1ccccc1CNC(=O)C1CCN(C(=O)N(C)C)CC1,78*,31,-1,-4,3,3,3
COCCOC(=O)c1c(NC(=O)COC(=O)Cc2cccc(OC)c2)sc(C(N)=O)c1C,39*,-7,5,0,4,98*,8
SMILES,EBNA-1 inh,ZTA counter,HCV core dimer,PP1 counter,PP5 inh,EBNA-1 inh conf,ZTA DNA inh trip
O=C(CSc1n[nH]c(-c2ccco2)n1)Nc1sc2c(c1C(=O)Nc1ccccc1)CCCC2,36*,20,29,5,3,20,8
O=C(CSc1nnc2c3c4c(sc3ncn12)CCCC4)NCc1ccco1,32*,2,5,1,0,-1,0
O=C(NCc1ccc(-c2nc3ccccc3s2)cc1)c1cc2ccccc2o1,28*,3,-14,6,-1,3,5
Cc1ccsc1/C=C/c1ccc2ccccc2n1,-8,-6,-1,2,2,/,/
CC1CC(C)CN(C(=O)c2cccc(S(=O)(=O)Nc3cc(C(F)(F)F)ccc3Cl)c2)C1 (stereo not given),30*,10,21,6,4,2,-6
COC(=O)C(C(=O)OC)c1ccc(NC(=O)c2cccc(Cl)c2)cc1,60*,-3,2,0,1,49*,0
O=C(c1ccc2c(=O)n(Cc3ccco3)c(=S)[nH]c2c1)N1CCN(c2ccccc2)CC1,40*,-27,4,-1,0,-1,-1
O=C(CSc1nnnn1-c1ccccc1)Nc1ncc(Cc2ccccc2Cl)s1,11,0,15,1,0,/,/
Cc1ccc(-n2[nH]c(C)c(C=Nc3ccc4[nH]c(=O)[nH]c4c3)c2=O)cc1,3,-8,-8,1,0,/,/
O=S(=O)(c1ccc(Br)cc1)c1nc(-c2ccco2)oc1NCC1CCCO1 (stereo not given),1,6,2,-2,0,/,/
CCCCOc1ccc(C(=O)Nn2c(-c3cccs3)nc3ccccc3c2=O)cc1,95*,3,11,-2,4,41*,0
CC(=O)N1CCC(C(=O)OCc2ccccc2F)(c2ccccc2)CC1,10,8,-7,0,0,/,/
O=C(Nc1cccc(NC(=O)c2ccc(F)cc2)c1)c1ccc(F)cc1,28*,8,12,-3,-1,10,2
O=C(Nc1cnn(Cc2ccccc2)c1)NC12CC3CC(CC(C3)C1)C2,-2,9,0,0,3,/,/
COc1ccccc1CN1C(=O)[C@@H]2C(CC(N)=O)NC3(C(=O)Nc4c3ccc(Cl)c4C)[C@@H]2C1=O (stereo not given in full),28*,8,0,-3,4,49*,-7
COc1ccc(NC(=O)CN(C)C(=O)c2cc3c(s2)CCCCC3)cc1,-1,-11,8,-5,3,/,/
